Here are results for nine compounds from ChEMBL document CHEMBL1130407, “Structure-based design of new constrained cyclic agonists of the cholecystokinin CCK-B receptor” (J Med Chem, 1997).

For test [1], the target named is T1, Gastrin/cholecystokinin type B receptor (Rattus norvegicus, UniProt P30553).
T1 sequence (P30553 whole entry): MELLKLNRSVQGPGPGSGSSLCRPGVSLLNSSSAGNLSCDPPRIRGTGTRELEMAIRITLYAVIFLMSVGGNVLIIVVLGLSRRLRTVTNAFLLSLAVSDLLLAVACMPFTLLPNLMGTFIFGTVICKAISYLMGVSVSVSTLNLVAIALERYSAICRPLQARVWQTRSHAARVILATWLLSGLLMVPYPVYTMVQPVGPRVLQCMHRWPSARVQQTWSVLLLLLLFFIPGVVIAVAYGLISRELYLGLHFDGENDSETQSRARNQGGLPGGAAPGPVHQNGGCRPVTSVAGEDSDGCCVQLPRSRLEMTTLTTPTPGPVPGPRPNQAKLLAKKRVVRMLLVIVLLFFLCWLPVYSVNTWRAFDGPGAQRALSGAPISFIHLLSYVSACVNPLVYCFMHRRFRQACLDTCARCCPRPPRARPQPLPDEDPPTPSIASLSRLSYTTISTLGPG
In words: Effective concentration for the stimulation of Inositol Phosphate accumulation in CHO cells expressing wild-type Cholecystokinin type B receptor. The class given is functional, cell-based.

Test [2] deals with T1, Gastrin/cholecystokinin type B receptor. In words: Affinity to inhibit [3H]pCCK-8 specific binding on rat brain Cholecystokinin type B receptor expressed in CHO cells. The class given is cell-based.
For test [3], the target named is T2, Cholecystokinin receptor type A (Cavia porcellus, UniProt Q63931).
T2 sequence (Q63931 whole entry): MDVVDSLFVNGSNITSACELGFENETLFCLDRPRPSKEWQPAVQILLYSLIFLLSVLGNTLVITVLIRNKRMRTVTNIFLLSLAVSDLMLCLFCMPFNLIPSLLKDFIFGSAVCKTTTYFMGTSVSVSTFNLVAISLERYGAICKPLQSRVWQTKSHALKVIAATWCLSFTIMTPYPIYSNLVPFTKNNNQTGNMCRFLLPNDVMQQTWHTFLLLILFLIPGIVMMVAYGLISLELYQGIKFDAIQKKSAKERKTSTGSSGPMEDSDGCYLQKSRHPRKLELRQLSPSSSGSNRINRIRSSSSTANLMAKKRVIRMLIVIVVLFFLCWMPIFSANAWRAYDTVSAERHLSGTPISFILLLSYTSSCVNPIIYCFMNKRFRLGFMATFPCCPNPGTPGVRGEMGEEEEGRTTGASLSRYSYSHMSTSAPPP
In words: Inhibition of [3H]pCCK-8 binding to Cholecystokinin type A receptor of Guinea pig pancreatic membranes. In outline: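 Guinea pig pancreatic membranes (0.2 mg protein/tube) incubated with 0.1 nM [3H]pCCK8 and varying competitor for 120 min at 25 °C. Buffer: 10 mM Pipes-HCl pH 6.5, 30 mM MgCl2, 0.2 mg/mL bacitracin, 0.2 mg/mL soybean trypsin inhibitor. Filtration read-out; Ki by Cheng–Prusoff; three experiments in triplicate, mean ± SEM.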

In test [4] the target is T3, Gastrin/cholecystokinin type B receptor (Rattus norvegicus) (UniProt P30553).
T3 sequence (whole entry): T1 sequence (P30553 whole entry)
In words: Compound was tested for its ability to stimulate the CCK-B/gastrin receptor by measuring gastric acid output in the anesthetized perfused rat stomach. The class given is functional, tissue-based. A digest of the protocol:
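Male Sprague–Dawley rats (300 ± 25 g), fasted 18 h with water available, anesthetized with intramuscular urethane (0.6–0.7 mL of 25% solution per 100 g). Compounds in saline given iv by continuous infusion. Gastric secretion collected every 15 min and H+ titrated with 0.01 N NaOH to pH 7. Output expressed as % of baseline; ED50 estimated from dose-response curves.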

Non-standard residues stand in square brackets, D forms with d. Residues, ends and D or L forms follow the SMILES beside them. *: point of attachment. NMeNle = CCCC[C@H](NC)C(=O)O; Boc = CC(C)(C)OC(=O)*

For `C[C@]1(Cc2c[nH]c3ccccc23)NC(=O)CCCCSSCC[C@@H](C(=O)N[C@@H](CC(=O)O)C(=O)N[C@@H](Cc2ccccc2)C(N)=O)NC1=O`, the EC50 (usually the midpoint of the concentration-response curve) in test [1] (cho) stood at 0.007 µM. The figures for the Ki in test [2] (cho) and in test [3] were 0.08 µM and 0.271 µM, respectively.

With `C[C@]1(Cc2c[nH]c3ccccc23)NC(=O)CCCCSSCC[C@H](C(=O)N[C@@H](CC(=O)O)C(=O)N[C@@H](Cc2ccccc2)C(N)=O)NC1=O`, the ED50 in test [4] was found to be 52 nM/h/kg.

As for `C[C@]1(Cc2c[nH]c3ccccc23)NC(=O)CCCCCCC[C@@H](C(=O)N[C@@H](CC(=O)O)C(=O)N[C@@H](Cc2ccccc2)C(N)=O)NC1=O`, in test [3], the Ki (commonly a dissociation constant, usually derived from enzyme kinetics or from competition with a known ligand) is more than 10 µM.

In turn, `C[C@]1(Cc2c[nH]c3ccccc23)NC(=O)CC(=O)NCCCC[C@@H](C(=O)N[C@@H](CC(=O)O)C(=O)N[C@@H](Cc2ccccc2)C(N)=O)NC1=O` came in with a Ki in test [3] of 2.29 µM.

Regarding `C[C@]1(Cc2c[nH]c3ccccc23)NC(=O)CCCCCCC[C@H](C(=O)N[C@@H](CC(=O)O)C(=O)N[C@@H](Cc2ccccc2)C(N)=O)NC1=O`, the ED50 in test [4] is 7.6 nM/h/kg. This compound gave a Ki in test [3] of 2.21 µM.

Compound `CCCC[C@@H](C(=O)N[C@@H](CC(=O)O)C(=O)N[C@@H](Cc1ccccc1)C(N)=O)N(C)C(=O)[C@H](Cc1c[nH]c2ccccc12)NC(=O)OC(C)(C)C` (Boc-W[NMeNle]DF-NH2) displayed an EC50 in test [1] of 0.0015 µM. In addition, the results for the Ki in test [2] and in test [3] were 0.0087 µM and more than 5 µM, respectively.

Take `C[C@]1(Cc2c[nH]c3ccccc23)NC(=O)CCCCCC[C@@H](C(=O)N[C@@H](CC(=O)O)C(=O)N[C@@H](Cc2ccccc2)C(N)=O)NC1=O`: the Ki came to 0.142 µM in test [2] (cho) and 2.88 µM in test [3].

Regarding `CSCC[C@H](NC(=O)[C@@H](N)Cc1c[nH]c2ccccc12)C(=O)N[C@@H](CC(=O)O)C(=O)N[C@@H](Cc1ccccc1)C(N)=O` [TETRAGASTRIN], the Ki in test [3] came to 36.1 µM.

`C[C@]1(Cc2c[nH]c3ccccc23)NC(=O)CCCCCCCC[C@@H](C(=O)N[C@@H](CC(=O)O)C(=O)N[C@@H](Cc2ccccc2)C(N)=O)NC1=O`: the 50% effective concentration (EC50) in test [1] (cho) came out at 0.004 µM. Besides, the figures for the Ki in test [2] (cho) and in test [3] were 0.023 µM and 2.47 µM, respectively.
